Kir21 block: blocks the mouse Kir2.1 inward-rectifier potassium channel. HEK293-Kir2.1, FluxOR thallium flux fluorescence; hits give low values. P35561. B-score at 10 µM. actives 0.85% (n = 310,000);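 active = fluorescence ratio B-score at or below minus 3 SD of library scores, with starting-brightness B-score within 2 SD, cut at about -4.2 in these data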;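 also: channel flux triggered by added potassium and thallium sulfate stimulus; B-score of peak minus minimum fluorescence over baseline after thallium stimulus; more negative B-score means stronger Kir2.1 block with less thallium influx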
KCNQ1 act: potentiates or activates the human KCNQ1 potassium channel. P51787. CHO-K1 KCNQ1, thallium flux FluxOR fluorescence; hits give high values. B-score at 10 µM. actives 0.35% (n = 310,000). AID 2648;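 active = fluorescence ratio B-score, a plate-corrected score, at least three library SD, with initial intensity B-score within 5 SD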
Target sequence (P51787 whole entry, looked up): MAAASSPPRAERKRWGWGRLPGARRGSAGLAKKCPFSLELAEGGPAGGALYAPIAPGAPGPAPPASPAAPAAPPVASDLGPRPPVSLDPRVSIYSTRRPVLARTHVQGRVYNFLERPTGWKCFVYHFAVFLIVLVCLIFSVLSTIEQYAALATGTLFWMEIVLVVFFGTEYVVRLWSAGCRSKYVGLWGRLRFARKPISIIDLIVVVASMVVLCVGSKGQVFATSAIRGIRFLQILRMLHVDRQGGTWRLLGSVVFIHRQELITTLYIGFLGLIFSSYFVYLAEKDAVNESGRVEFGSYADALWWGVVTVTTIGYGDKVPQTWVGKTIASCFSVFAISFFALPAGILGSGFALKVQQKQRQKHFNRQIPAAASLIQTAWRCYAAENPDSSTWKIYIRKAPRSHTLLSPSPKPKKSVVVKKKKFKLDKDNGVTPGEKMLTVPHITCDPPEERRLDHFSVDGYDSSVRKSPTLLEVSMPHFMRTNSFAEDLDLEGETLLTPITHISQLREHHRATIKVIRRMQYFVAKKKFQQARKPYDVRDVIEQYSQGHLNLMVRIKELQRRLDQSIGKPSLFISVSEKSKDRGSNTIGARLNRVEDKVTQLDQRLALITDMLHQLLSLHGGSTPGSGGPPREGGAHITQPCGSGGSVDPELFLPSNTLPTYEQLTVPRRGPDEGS
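Schedule – 37 °C overnight plating, 90-min dark dye load, 20-min compound pretreatment · System – stable KCNQ1 CHO-K1 line · Probe or stimulus – thallium- and potassium-containing depolarizing buffer · Measured by – kinetic FluxOR fluorescence, 10 s baseline plus 110 s post-stimulus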
KCNK9 inh: human KCNK9 channel inhibition; B-score at 10 µM; AID 488922; HEK293 KCNK9, FluxOR thallium flux fluorescence; hits give low values; actives 1.2% (n = 310,000);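 active = ratio B-score over 3 SD below the library mean, with starting fluorescence within 5 SD of its mean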;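 also: negative B-score means less thallium flux so channel inhibition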
KCNQ1 block: blocks the human KCNQ1 potassium channel; CHO-K1 KCNQ1, FluxOR thallium flux fluorescence; hits give high values; actives 1.3% (n = 310,000); B-score at 10 µM; P51787;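 active = compounds whose thallium flux B-score, printed positive for inhibition, exceeds three library SD while starting fluorescence stays within three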;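 also: channel opened by potassium depolarization with thallium stimulus after 20 min compound exposure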
KCNK3 block: human KCNK3 channel inhibition, primary screen | CHO-KCNK3 thallium flux, FluxOR fluorescence; hits give low values | B-score at 10 µM | AID 602410 | actives 0.84% (n = 340,000);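 active = B-score under library mean minus 4 SD, starting fluorescence ratio at most library mean plus 5 SD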;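 also: more negative B-score means stronger inhibition of thallium flux through KCNK3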
hERG protect: shields human hERG channel from block by proarrhythmic agents | actives 0.51% (n = 310,000) | CHO-hERG, FluxOR thallium flux, dofetilide IC70 present | Q12809 | activation (rescue from dofetilide block), less the hit threshold, % at 10 µM;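 active = activation above the mean of controls blocked by dofetilide plus 5 SD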;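 also: thallium influx through hERG after potassium depolarization seen as dye fluorescence rise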
KCNQ1 inh valid: confirmation of human KCNQ1 potassium channel inhibitors. shares compounds with KCNQ1 block. KCNQ1 cell line, FluxOR thallium flux fluorescence. inhibition, % at 10 µM. actives 93% (n = 1,600). AID 588353;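 active = primary screen active, with duplicate mean exceeding buffer control mean plus 3 SD of buffer wells, cut at about 28% in these data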;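 also: 0% = buffer control ratio and 100% = XE991 inhibitor control ratio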
CHO KCNQ1 ctr: KCNQ1 inhibitor counter-screen hit in parental CHO cells; shares compounds with KCNQ1 block; parental CHO-K1, FluxOR thallium flux fluorescence ratio; hits give low values; zero means no signal rise above baseline; fluorescence ratio (Tl flux) at 10 µM; actives 21% (n = 1,600);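 active = mean of duplicate thallium-flux fluorescence ratios in parental host cells more than 5 SD below the buffer control mean, cut at about 0.38 in these data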;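 also: ratio is peak minus minimum fluorescence divided by baseline fluorescence; actives read low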
KCNQ1 ephys val: blocks human KCNQ1 current in automated patch clamp; AID 624120; actives 20% (n = 490); shares compounds with KCNQ1 block; KCNQ1-CHO cells; calls only at 10 µM;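 active = KCNQ1 current drop exceeding 3 SD of negative control wells, seen in both duplicate runs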;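 also: steady state current during a 2 s step from -80 to +40 mV; negative values mean current inhibition and positive values mean potentiation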
KCNQ2 spec: KCNQ1 inhibitor that also blocks rat KCNQ2 channel; inhibition, % at 10 µM; KCNQ2 cells, FluxOR thallium flux fluorescence; AID 651746; shares compounds with KCNQ1 block; actives 71% (n = 1,600);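 active = mean percent inhibition of the KCNQ2 thallium signal more than 5 SD above the buffer-only control wells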;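 also: KCNQ2 expressed in CHO cells; 0% = buffer control wells and 100% = XE-991 inhibitor control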
KCNQ1-KCNE1 inh: KCNQ1 inhibitor that also blocks human KCNQ1/KCNE1 channel; AID 652147; inhibition, % at 10 µM; actives 77% (n = 1,600); shares compounds with KCNQ1 block; KCNQ1/KCNE1 cells, FluxOR thallium flux fluorescence;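 active = mean percent inhibition of duplicate wells above the buffer-only control mean plus 3 SD of those controls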;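 also: 0% = buffer only wells and 100% = XE-991 inhibitor control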
KCNK9 block conf: confirmation of human KCNK9 potassium channel inhibitors; inhibition, % at 10 µM; actives 43% (n = 4,900); HEK293 KCNK9 cells, FluxOR thallium flux fluorescence; shares compounds with KCNK9 inh;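 active = thallium signal inhibited by more than 5 SD of the compound-free buffer control wells, on both duplicate plates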;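 also: 0% = assay buffer control wells without compound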
Kir2-1 spec: mouse Kir2.1 off-target activity of KCNK9 modulators; Kir2.1 cells, FluxOR thallium flux fluorescence; inhibition, % at 10 µM; shares compounds with KCNK9 inh; actives 4% (n = 4,900); AID 492993;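 active = thallium signal drop more than 5 SD beyond the mean of the no-compound control wells, seen in both duplicate plates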;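 also: signal is fluorescence rise after thallium addition divided by baseline fluorescence; plate controls were assay buffer only for no effect and full block by chlorpromazine control for full effect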
HEK293 Tl ctr: second check of KCNK9 modulator effects in non-induced HEK293 cells; actives 40% (n = 4,900); inhibition, % at 10 µM; shares compounds with KCNK9 inh; FluxOR thallium flux;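 active = thallium signal drop beyond 5 SD of the untreated control mean, on both duplicate plates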;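 also: plate controls were buffer only IC0 wells for no effect and SID17386958 at its maximal inhibitory level for full effect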
KCNK3 inh conf: human KCNK3 channel inhibition, confirmation assay; ratio percent of control, % at 10 µM; CHO-KCNK3 thallium flux, FluxOR fluorescence; 0% buffer, 100% carvedilol maximal block; AID 651638; actives 99% (n = 2,400); shares compounds with KCNK3 block;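 active = ratio percent of control, averaged over triplicates, above buffer control mean plus 5 SD, cut at about 64% in these data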;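 also: ratio is the fluorescence rise from min to max over baseline after thallium stimulus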
KCNK3 uninduced: KCNK3 inhibitor counter-screen hit in non-induced cells. shares compounds with KCNK3 block. non-induced KCNK3 parental cells, FluxOR thallium flux; hits give low values. thallium flux ratio (lower = more inhibition) at 10 µM. actives 40% (n = 2,400);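 active = thallium flux ratio, averaged over three wells, more than 5 SD below the buffer control mean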;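 also: host cells are CHO cells without KCNK3 induction; ratio is peak minus trough fluorescence over baseline then normalized to buffer controls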
* marks the source's active call; other numbers are inactive results; i = inactive; . = no result shown; + = active, no number. An excerpt weighted towards active compounds, which were near 3.7% of everything screened.

SMILES	Kir21 block	KCNQ1 act	KCNK9 inh	KCNQ1 block	KCNK3 block	hERG protect	KCNQ1 inh valid	CHO KCNQ1 ctr	KCNQ2 spec	KCNQ1-KCNE1 inh	KCNK3 inh conf	KCNK3 uninduced	others
CCOc1ccc(N(C)S(=O)(=O)c2cc(-c3cc(C)no3)ccc2CC)cc1	1.2	i	-7.8*	13*	-13*	-5	98*	0.36*	118%*	138%*	123*	0.14*
CN(Cc1ccn[nH]1)C(=O)C1CCC(=O)N(Cc2cccc(C(F)(F)F)c2)C1 (stereo unspecified)	-0.05	i	i	i	i	-6	.	.	.	.	.	.
Cc1cc(C(=O)NNC(=O)CCCOc2ccccc2)c(C)o1	-0.76	i	i	i	i	-18	.	.	.	.	.	.
COc1ccccc1C(=O)Nc1nnc(S(=O)(=O)N(C)Cc2ccccc2)s1	1.6	i	i	17*	-12*	-16	140*	0.37*	122%*	+	115*	0.1*
CCOC(=O)CN1NC2(CCC(C)CC2)NC1=S (stereo unspecified)	-0.01	i	i	i	i	-8	.	.	.	.	.	.
CC(C)(C)c1ccc(-c2nc(NCc3cccnc3)c3ccccc3n2)cc1	1.5	i	-9.3*	15*	i	-2	152*	0.47	100%*	186%*	.	.	KCNQ1 ephys val=i;KCNK9 block conf=26%*;Kir2-1 spec=i;HEK293 Tl ctr=42%*
COc1ccc(-n2cc(-c3ccccc3)c3c(N4CC(C)OC(C)C4)ncnc32)cc1 (stereo unspecified)	-1.3	i	i	12*	-11*	-35	121*	0.41	142%*	170%*	114*	0.13*	KCNQ1 ephys val=i
O=C(CN1C(=O)c2cccnc2Oc2ccc(Cl)cc21)N1CCOCC1	0.44	i	i	i	i	-6	.	.	.	.	.	.
COc1ccc(-c2noc(CN(C)CCC3CCCCO3)n2)cc1 (stereo unspecified)	-1.2	i	i	i	i	-5	.	.	.	.	.	.	KCNK9 block conf=i;Kir2-1 spec=i;HEK293 Tl ctr=i
O=C(CCCOc1ccc(Cl)cc1Cl)N1CCCc2ccccc21	-1.8	i	i	8*	-11*	-11	112*	0.41	92%*	167%*	122*	0.14*	KCNQ1 ephys val=i;KCNK9 block conf=i;Kir2-1 spec=i;HEK293 Tl ctr=33%*
CC(C)OC(=O)CSc1nnc(SCc2cccc3ccccc23)s1	0.43	i	i	i	i	-5	.	.	.	.	.	.	KCNK9 block conf=i;Kir2-1 spec=i;HEK293 Tl ctr=i
O=C(CSc1nnc(C2CC2)n1C1CC1)c1cccs1	.	.	.	.	i	.	.	.	.	.	.	.
Clc1ccc(C(c2nnnn2CCc2ccccc2)N2CCSCC2)cc1 (stereo unspecified)	0.69	i	-14*	7*	i	1	116*	0.42	106%*	82%*	.	.	KCNQ1 ephys val=i;KCNK9 block conf=56%*;Kir2-1 spec=i;HEK293 Tl ctr=46%*
Cc1ccc(S(=O)(=O)N2CCN(Cc3ccccc3C(F)(F)F)CC2)cc1	-0.82	i	i	10*	i	-12	85*	0.41	94%*	94%*	.	.	KCNK9 block conf=i;Kir2-1 spec=i;HEK293 Tl ctr=i
NC(=O)c1ccsc1NC(=O)COC(=O)Cc1cccc2ccccc12	0.69	i	i	9*	-8.9*	-31	110*	0.31*	104%*	+	116*	i
Cc1ccc(SCc2ccc(C(=O)Nc3ccccc3C(=O)NC(C)C)cc2)cc1	0.38	i	i	i	i	-2	.	.	.	.	.	.
O=C(NCc1ccco1)C1CCN(S(=O)(=O)c2cccc([N+](=O)[O-])c2)CC1	-2.7	i	i	i	i	3	.	.	.	.	.	.
O=C(Cc1cccs1)NCCSc1c(-c2ccc(Cl)cc2)[nH]c2ccccc12	1.2	i	-14*	19*	-14*	-17	134*	0.35*	124%*	186%*	132*	0.15*	KCNK9 block conf=54%*;Kir2-1 spec=i;HEK293 Tl ctr=32%*
Clc1ccccc1CSc1cc2c(nn1)-c1ccccc1CC2	0	i	-11*	9*	i	-15	82*	0.4	97%*	128%*	.	.	KCNK9 block conf=46%*;Kir2-1 spec=i;HEK293 Tl ctr=43%*
CCOc1ccc2nc(SCC(=O)NC(=O)NCc3ccco3)[nH]c2c1	1.1	i	i	i	i	-11	.	.	.	.	.	.	KCNK9 block conf=i;Kir2-1 spec=i;HEK293 Tl ctr=i
CN(Cc1ccccc1)C(=O)C1CCCN(Cc2cccc(Cl)c2)C1 (stereo unspecified)	-2	i	i	i	i	-8	.	.	.	.	.	.
CCCCc1nc(N2CCN(C(=O)c3ccco3)CC2)c(C#N)c2c1CCCC2	-1.3	i	-6.8*	9*	-9.4*	-15	98*	0.34*	108%*	46%*	120*	i
Cc1ccc(Cl)cc1N1CCN(C(=O)c2cc3c(=O)n(C)c4ccccc4c3n2C)CC1	-0.74	i	i	15*	-16*	-12	120*	0.4	126%*	i	137*	i	KCNQ1 ephys val=i

High-throughput results from PubChem BioAssay.
